Calls of active or inactive are those of the source. The calls are words filed in the database; no cut-off is given here.
Tests used:
[1] = tested on: Staphylococcus aureus; experiment: Antibacterial activity against methicillin-resistant Staphylococcus aureus isolate M9 after 16 to 20 hrs by broth microdilution method; format: functional
How it was run: (§1)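 CLSI broth microdilution in cation-adjusted Mueller-Hinton broth. A 4-6 h culture was diluted to about 10⁶ CFU/mL and mixed 1:1 with twofold compound dilutions (256–0.5 µg/mL before mixing) prepared from aqueous stocks. Plates were incubated at 37 °C for 16-20 h. Each concentration was tested in duplicate, and the experiment was repeated at least twice.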

[2] = tested on: Staphylococcus aureus; experiment: Antibacterial activity against methicillin-resistant Staphylococcus aureus isolate M6 after 16 to 20 hrs by broth microdilution method; format: functional; how it was run: as §1
[3] = tested on: Enterobacteriaceae; experiment: Antibacterial activity against NDM-1-producing Enterobacteriaceae isolate N9 after 16 to 20 hrs by broth microdilution method; format: functional
How it was run: (§2)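 Broth microdilution per CLSI in cation-adjusted Mueller-Hinton broth; 4-6 h cultures (~10⁸ CFU/mL) diluted to ~10⁶ CFU/mL and mixed 1:1 with twofold dilutions of water-dissolved compound (256 to 0.5 µg/mL). Incubated 16-20 h at 37 °C; MIC read visually. Each concentration run in duplicate, whole experiment repeated at least twice. MRSA, KPC and NDM-1 strains were clinical isolates.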

[4] = tested on: Staphylococcus aureus; experiment: Antibacterial activity against methicillin-resistant Staphylococcus aureus after 16 to 20 hrs by broth microdilution method; format: functional; how it was run: as §1
[5] = tested on: Staphylococcus aureus; experiment: Bactericidal activity against methicillin-resistant Staphylococcus aureus after 20 to 24 hrs in presence of 50% blood by broth microdilution method; format: functional, organism-based
How it was run: (§3)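 MRSA at 10⁵ CFU/mL in 50% Mueller-Hinton broth plus 50% sheep serum, plasma or defibrinated whole blood. Serum and plasma were separated by centrifugation at 3,500 rpm for 10 min. Aqueous compound dilutions (512–4 µg/mL before mixing) were combined 1:3 with the suspension and incubated 20-24 h at 37 °C. Wells were plated on Mueller-Hinton agar for a further 20-24 h; MBC was taken as no colonies.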

[6] = tested on: Enterobacteriaceae; experiment: Antibacterial activity against NDM-1-producing Enterobacteriaceae isolate N6 after 16 to 20 hrs by broth microdilution method; format: functional; how it was run: as §2
[7] = tested on: Staphylococcus aureus; experiment: Ratio of MBC for methicillin-resistant Staphylococcus aureus in presence of 50% blood to MBC for methicillin-resistant Staphylococcus aureus; format: functional; how it was run: as §3
[8] = tested on: Staphylococcus aureus; experiment: Ratio of MBC for methicillin-resistant Staphylococcus aureus in presence of 50% plasma to MBC for methicillin-resistant Staphylococcus aureus; format: functional; how it was run: as §3
[9] = tested on: Escherichia coli; experiment: Induction of outer membrane permeabilization in Escherichia coli ATCC 25922 at 20 ug/ml measured every 2 mins for 12 mins by NPN staining based fluorescence assay; format: functional, organism-based
How it was run: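 Mid-log E. coli (~10^8 CFU/mL) in black plates pre-incubated about 40 min with NPN (10 µM, 50 µL). Baseline read 8 min (ex 350/em 420 nm), then compound added to 20 µg/mL final and fluorescence followed every 2 min for 12 min. Water-treated control.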

[10] = tested on: Klebsiella pneumoniae; experiment: Antibacterial activity against carbapenemase-producing Klebsiella pneumoniae isolate K7 after 16 to 20 hrs by broth microdilution method; format: functional; how it was run: as §2
[11] = tested on: Staphylococcus aureus; experiment: Antibacterial activity against Staphylococcus aureus ATCC 29213 after 16 to 20 hrs by broth microdilution method; format: functional; how it was run: as §1
[12] = tested on: Staphylococcus aureus; experiment: Antibacterial activity against methicillin-resistant Staphylococcus aureus isolate M3 after 16 to 20 hrs by broth microdilution method; format: functional; how it was run: as §1
[13] = tested on: Enterobacteriaceae; experiment: Antibacterial activity against NDM-1-producing Enterobacteriaceae isolate N3 after 16 to 20 hrs by broth microdilution method; format: functional; how it was run: as §2
[14] = tested on: Enterobacteriaceae; experiment: Antibacterial activity against NDM-1-producing Enterobacteriaceae after 16 to 20 hrs by broth microdilution method; format: functional; how it was run: as §2
[15] = tested on: Escherichia coli; experiment: Induction of inner membrane permeabilization in Escherichia coli ATCC 25922 at 20 ug/ml measured every 2 mins for 12 mins by propidium iodide staining based fluorescence assay; format: functional, organism-based
How it was run: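 Mid-log cells (~10^8 CFU/mL) pre-incubated with propidium iodide (10 µM, 50 µL), 30 min for S. aureus and 40 min for E. coli. Fluorescence (ex 535/em 617 nm) read for 8 min, then compound added to 20 µg/mL final and monitored every 2 min for 12 min. Water-treated control.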

[16] = tested on: Salmonella enterica; experiment: Antibacterial activity against Salmonella enterica after 16 to 20 hrs by broth microdilution method; format: functional; how it was run: as §2
[17] = tested on: Enterobacteriaceae; experiment: Antibacterial activity against NDM-1-producing Enterobacteriaceae isolate N4 after 16 to 20 hrs by broth microdilution method; format: functional; how it was run: as §2
[18] = tested on: Enterococcus faecalis; experiment: Antibacterial activity against Enterococcus faecalis after 16 to 20 hrs by broth microdilution method; format: functional; how it was run: as §2
[19] = Hemolytic activity in sheep RBC after 1 hr; format: ADME, cell-based, Ovis aries, Erythrocyte; details: sheep red blood cells (erythrocytes)
How it was run: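 Sheep RBCs suspended at 5% in PBS; 150 µL added to 50 µL compound dilutions (5120 to 10 µg/mL series). Incubated 1 h at 37 °C, then centrifuged; supernatant absorbance read at 540 nm. Lysis (%) = (A−A0)/(Atotal−A0)×100, with untreated 5% RBC as A0 and 0.1% Triton X-100 as total.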

[20] = tested on: HeLa; experiment: Cytotoxicity against human HeLa cells at 1 to 2 times MIC after 24 hrs by calcein AM/propidium iodide staining based fluorescence microscopic method; format: cell-based
How it was run: (§4)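 HeLa cells kept in DMEM with 10% FBS at 37 °C and 5% CO2, seeded in 12-well plates and left to adhere overnight. Cells then exposed 24 h to 1, 2, 4, 8 and 16 µg/mL, with 0.1% Triton X-100 as positive control and untreated wells as negative control. Cells washed with PBS, imaged for morphology, and stained 15 min at 37 °C with 2 µM calcein AM plus 4.5 µM PI for live/dead fluorescence.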

[21] = tested on: HeLa; experiment: Cytotoxicity against human HeLa cells assessed as altered morphology at 1 to 2 times MIC after 24 hrs by optical microscopic method; format: cell-based; how it was run: as §4
[22] = tested on: Escherichia coli; experiment: Antibiofilm activity against Escherichia coli ATCC 25922 assessed as bacterial cell viability in biofilm at 2 ug/ml after 24 hrs (reference value: 25.9 log10CFU/ml); format: functional
How it was run: (§5)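 Mid-log cells at ~10⁵ CFU/mL grown stationary in 96-well plates (S. aureus in MHB for 24 h; E. coli in M9 with 0.02% casamino acids and 0.5% glycerol for 72 h). After washing, biofilms exposed 24 h at 37 °C to 2-128 µg/mL; detached with trypsin-EDTA, serially plated, viability given as log10 CFU/well against an untreated control.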

[23] = tested on: Escherichia coli; experiment: Antibiofilm activity against Escherichia coli ATCC 25922 assessed as bacterial cell viability in biofilm at 32 ug/ml after 24 hrs (reference value: 25.9 log10CFU/ml); format: functional; how it was run: as §5
[24] = tested on: Escherichia coli; experiment: Bactericidal activity against Escherichia coli ATCC 25922 assessed as time required to kill late exponential phase at 12 to 16 ug/ml by time kill assay; format: functional
[25] = tested on: Staphylococcus aureus; experiment: Ratio of MBEC to MIC for Staphylococcus aureus ATCC 29213; format: functional
How it was run: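 For MBEC, biofilms grown 24 h at 37 °C from a 1:1000 dilution of exponential-phase culture, washed, exposed 24 h to two-fold compound dilutions in fresh medium, then recovered 24 h in medium alone; MBEC is the lowest concentration with no turbidity. MIC by CLSI broth microdilution in cation-adjusted MHB, ~10^6 CFU/mL inoculum, 37 °C, 16–20 h.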

SMILES | MIC [1] [µg/mL] | MIC [2] [µg/mL] | MIC [3] [µg/mL] | MIC [4] [µg/mL] | Activity [5] | MIC [6] [µg/mL] | Ratio [7] | Ratio [8] | Activity [9] | MIC [10] [µg/mL] | MIC [11] [µg/mL] | MIC [12] [µg/mL] | MIC [13] [µg/mL] | MIC [14] [µg/mL] | Activity [15] | MIC [16] [µg/mL] | MIC [17] [µg/mL] | MIC [18] [µg/mL] | HC50 at 1 h [19] [µg/mL] | Activity [20] | further results
CCCCCCCCCCN(CCCCCCCCCC)C(=O)[C@@H](N)CCCN=C(N)N.Cl.Cl.Cl | 2 | 2 | 8 | 2 | inactive | 4 | 8 - 16 | 2 - 4 | Active | 4 | 2 | 2 | 4 | 4 | Active | 4 | 4 | 2 | 87 | – | –
CCCCCCCCCN(CCCCCCCCC)C(=O)[C@@H](N)CCCN=C(N)N.Cl.Cl.Cl | 2 | 2 | 4 | 2 | inactive | 4 | 8 - 16 | 2 - 4 | Active | 4 | 1 | 1 | 4 | 4 | Active | 4 | 4 | 2 | 119 | Non-Toxic | Activity [21]: Non-Toxic
CCCCCCCCN(CCCCCCCC)C(=O)[C@@H](N)CCCN=C(N)N.Cl.Cl.Cl | 1 | 0.5 | 8 | 0.5 | inactive | 4 | 8 - 16 | 2 - 4 | Active | 8 | 1 | 0.5 | 8 | 4 | Active | 8 | 8 | 2 | 124 | – | –
CCCCCCCCCCN(CCCCCCCCCC)C(=O)[C@@H](N)CCCCN.Cl.Cl | 1 | 1 | 4 | 1 | inactive | 4 | 8 - 16 | 2 - 4 | Active | 4 | 4 | 2 | 4 | 4 | Active | 2 | 4 | 2 | 98 | – | –
CCCCCCCCCN(CCCCCCCCC)C(=O)[C@@H](N)CCCCN.Cl.Cl | 1 | 1 | 4 | 0.5 | inactive | 2 | 8 - 16 | 2 - 4 | Active | 2 | 1 | 1 | 2 | 2 | Active | 2 | 2 | 1 | 133 | Non-Toxic | Activity [22]: 24.7 log10CFU; Activity [23]: 2.1 log10CFU; Activity [21]: Non-Toxic; Time [24]: 1 h; Ratio [25]: 64
CCCCCCCCN(CCCCCCCC)C(=O)[C@@H](N)CCCCN.Cl.Cl | 1 | 0.5 | 8 | 0.5 | inactive | 4 | 8 - 16 | 2 - 4 | Active | 2 | 2 | 1 | 8 | 4 | Active | 4 | 8 | 2 | 225 | – | –

Reference: ChEMBL document CHEMBL4130549, “Synthesis and bioactivities study of new antibacterial peptide mimics: The dialkyl cationic amphiphiles” (Eur J Med Chem, 2018)
